Data: ChEMBL document CHEMBL3098028, “Synthesis and in vitro and in vivo pharmacological evaluation of new 4-aminoquinoline-based compounds” (ACS Med Chem Lett, 2013)
Converted amounts (≈) assume the structure as drawn.

Legend:
[1] = Hepatic extraction ratio in mouse liver microsomes at 1 uM after 40 mins; format: ADME, Microsome; conditions: read-out: ERH
Liver microsome [2] = experiment: Drug metabolism in rat liver microsomes assessed as 4-(2-((1-tert-butyl-1H-tetrazol-5-yl)(4-chlorophenyl)methylamino)ethylamino)-7-chloroquinoline 1-oxide level at 5 uM after 1 hr by LC-MS/MS analysis; format: ADME
Liver microsome [3] = experiment: Drug metabolism in rat liver microsomes assessed as 2-(5-((4-chlorophenyl)(2-(7-chloroquinolin-4-ylamino)ethylamino)methyl)-1H-tetrazol-1-yl)-2-methylpropan-1-ol level at 5 uM after 1 hr by LC-MS/MS analysis; format: ADME
[4] = Kinetic solubility of the compound in phosphate buffered saline at pH 7.4 after 2 hrs by HPLC analysis; format: physicochemical; conditions: read-out: Kinetic_solubility
Liver microsome [5] = experiment: Drug metabolism in human liver microsomes assessed as 4-(2-((1-tert-butyl-1H-tetrazol-5-yl)(4-chlorophenyl)methylamino)ethylamino)-7-chloroquinoline 1-oxide level at 5 uM after 1 hr by LC-MS/MS analysis; format: ADME
Plasmodium falciparum [6] = experiment: Antiplasmodial activity against chloroquine-sensitive Plasmodium falciparum 3D7 after 24 hrs by [3H]hypoxanthine incorporation assay; format: functional, organism-based
How it was run: (§1)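 Antiplasmodial testing was done at the Swiss Tropical and Public Health Institute. Chloroquine, the reference drug, was tested as its diphosphate salt.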

Plasmodium falciparum [7] = experiment: Antiplasmodial activity against chloroquine-resistant Plasmodium falciparum K1 after 24 hrs by [3H]hypoxanthine incorporation assay; format: functional, organism-based; how it was run: as §1
Plasmodium falciparum [8] = experiment: Antiplasmodial activity against chloroquine-resistant Plasmodium falciparum W2 after 24 hrs by [3H]hypoxanthine incorporation assay; format: functional, organism-based; how it was run: as §1
Mus musculus [9] = experiment: AUC (0 to infinity) in C57BL/6 mouse at 20 mg/kg, po; format: ADME, organism-based, Plasma; set-up: time infinity, dose 20 mg/kg, route oral; conditions: in vivo
How it was run: (§2)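 Healthy male C57/BL6 mice received a single intravenous dose (2.5 or 5.0 mg/kg) or oral dose (20 or 40 mg/kg). Plasma concentrations were followed over time to give AUC0-∞ in min·μmol/L, alongside t1/2, CL, Vd, Vss, Cmax, Tmax and oral bioavailability. Values are means of five animals.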

[10] = Hepatic extraction ratio in human liver microsomes at 1 uM after 40 mins; format: ADME; conditions: read-out: ERH
Plasmodium berghei [11] = experiment: Antimalarial activity against Plasmodium berghei ANKA infected in C57BL/6 mouse assessed as reduction in parasitemia at 1 mg/kg, po qd for 4 days measured on day 7 by light microscopic analysis relative to control; format: functional; set-up: scale not given: the % may be the effect or the level left
How it was run: (§3)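 Male C57/BL6 mice were infected with P. berghei ANKA and dosed orally once daily for four days at 1, 10, 5 or 20 mg/kg, with 5 mice per dose group. The negative control received blank formulation solution. Blood smears were taken on days 3, 5 and 7, and parasitemia was read by light microscopy. The result is % parasitemia reduction on day 7 versus placebo.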

[12] = Drug metabolism in hepatocytes (unknown origin) assessed as 4-(2-((1-tert-butyl-1H-tetrazol-5-yl)(4-chlorophenyl)methylamino)ethylamino)-7-chloroquinoline 1-oxide level at 5 uM after 6 hrs by LC-MS/MS analysis; format: ADME, cell-based, Hepatocyte
Mus musculus [13] = experiment: AUC (0 to infinity) in C57BL/6 mouse at 40 mg/kg, po; format: ADME, organism-based, Plasma; set-up: time infinity, dose 40 mg/kg, route oral; conditions: in vivo; how it was run: as §2
CHO = experiment: Cytotoxicity against CHO cells; format: cell-based; conditions: Cricetulus griseus
Plasmodium falciparum [14] = experiment: Resistance index, ratio of IC50 for chloroquine-resistant Plasmodium falciparum K1 to IC50 for chloroquine-sensitive Plasmodium falciparum 3D7; format: functional
Mus musculus [15] = experiment: AUC (0 to infinity) in C57BL/6 mouse at 2.5 mg/kg, iv; format: ADME, organism-based, Plasma; set-up: time infinity, dose 2.5 mg/kg, route intravenous; conditions: in vivo; how it was run: as §2
[16] = Drug metabolism in hepatocytes (unknown origin) assessed as 2-(5-((4-chlorophenyl)(2-(7-chloroquinolin-4-ylamino)ethylamino)methyl)-1H-tetrazol-1-yl)-2-methylpropan-1-ol level at 5 uM after 6 hrs by LC-MS/MS analysis; format: ADME, cell-based, Hepatocyte
Mus musculus [17] = experiment: AUC (0 to infinity) in C57BL/6 mouse at 5 mg/kg, iv; format: ADME, organism-based, Plasma; set-up: dose 5 mg/kg, route intravenous, time infinity; conditions: in vivo; how it was run: as §2
Plasmodium berghei [18] = experiment: Antimalarial activity against Plasmodium berghei ANKA infected in C57BL/6 mouse assessed as reduction in parasitemia at 20 mg/kg, po qd for 4 days measured on day 7 by light microscopic analysis relative to control; format: functional; set-up: scale not given: the % may be the effect or the level left; how it was run: as §3
Plasmodium berghei [19] = experiment: Antimalarial activity against Plasmodium berghei ANKA infected in C57BL/6 mouse assessed as reduction in parasitemia at 10 mg/kg, po qd for 4 days measured on day 7 by light microscopic analysis relative to control; format: functional; set-up: scale not given: the % may be the effect or the level left; how it was run: as §3
Liver microsome [20] = experiment: Drug metabolism in human liver microsomes assessed as 2-(5-((4-chlorophenyl)(2-(7-chloroquinolin-4-ylamino)ethylamino)methyl)-1H-tetrazol-1-yl)-2-methylpropan-1-ol level at 5 uM after 1 hr by LC-MS/MS analysis; format: ADME
[21] = Kinetic solubility of the compound in 0.01 M HCl at pH 2 after 2 hrs by HPLC analysis; format: physicochemical; conditions: read-out: Kinetic_solubility
Plasmodium berghei [22] = experiment: Antimalarial activity against Plasmodium berghei ANKA infected in C57BL/6 mouse assessed as reduction in parasitemia at 5 mg/kg, po qd for 4 days measured on day 7 by light microscopic analysis relative to control; format: functional; set-up: scale not given: the % may be the effect or the level left; how it was run: as §3

CC(C)(C)n1nnnc1C(NCCNc1ccnc2cc(Cl)ccc12)c1ccc(Cl)c(Cl)c1 (configuration not stated)
hepatic extraction ratio at 40 min, 1 µM [1]: > 0.8 | Drug metabolism (Liver microsome [2]): Active | Drug metabolism (Liver microsome [3]): Active | solubility kinetic at 2 h [4]: 25 µM (≈ 12.6 µg/mL) | Drug metabolism (Liver microsome [5]): Active | IC50 (Plasmodium falciparum [6]): 0.4 nM | IC50 (Plasmodium falciparum [7]): 8 nM | IC50 (Plasmodium falciparum [8]): 30.5 nM | AUC (Mus musculus [9]): 256 µmol·min/L | hepatic extraction ratio at 40 min, 1 µM [10]: > 0.8 | Activity (Plasmodium berghei [11]): 22.7% | Drug metabolism [12]: Active | AUC (Mus musculus [13]): 287 µmol·min/L | IC50 (CHO): 10.5 µM | Ratio IC50 (Plasmodium falciparum [14]): 20 | AUC (Mus musculus [15]): 104 µmol·min/L | Drug metabolism [16]: Active | AUC (Mus musculus [17]): 222 µmol·min/L | Activity (Plasmodium berghei [18]): 44.5% | Activity (Plasmodium berghei [19]): 41.4% | Drug metabolism (Liver microsome [20]): Active | solubility kinetic at 2 h [21]: 194 µM (≈ 97.9 µg/mL) | Activity (Plasmodium berghei [22]): 46.9%

CC(C)(C)n1nnnc1C(NCCCNc1ccnc2cc(Cl)ccc12)c1ccccc1 (configuration not stated)
IC50 (Plasmodium falciparum [6]): 2 nM | IC50 (Plasmodium falciparum [7]): 27 nM | IC50 (Plasmodium falciparum [8]): 39 nM | Ratio IC50 (Plasmodium falciparum [14]): 13.5
